Measurements published in article PMC8916014 (Proceedings of the National Academy of Sciences of the …, 2022).

How the values were obtained:
[1] = test system: E. coli ATCC25922 with purified LPS from E. coli O111:B4; assay: LPS-mediated antimicrobial block assay; format: cell-based, Escherichia coli; details: LPS 25 μg/mL
Method in brief: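 A virtual-colony count assay gave the fold-change in MBC against E. coli across different concentrations of added purified LPS. Polymyxin B and kanamycin were run as comparators.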

[2] = test system: E. coli ATCC25922 with purified E. coli 70S ribosome; assay: bacterial ribosome-mediated antimicrobial block assay; format: cell-based, Escherichia coli; details: 70S ribosome 12.5 nM
Method in brief: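 MBC fold-change against E. coli with exogenous E. coli 70S ribosome was determined by virtual-colony count assay. Polymyxin B and kanamycin served as comparators. Triplicate experiments were reported as mean ± SD, with one- or two-way ANOVA and Bonferroni correction.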

[3] = test system: E. coli ATCC25922 outer membrane; assay: outer membrane permeability assay; format: cell-based, Escherichia coli; details: E. coli ATCC25922, 1 h treatment, 0.195–100 μM
Method in brief: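 E. coli ATCC25922 was treated with test compound for 1 h, then probed with NPN. NPN fluorescence intensity served as the measure of outer-membrane permeability and was normalized to relative fluorescence intensity. Experiments were run in triplicate and reported as mean ± SD.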

[4] = test system: K. pneumoniae (ATCC 13883); assay: in vivo efficacy, K. pneumoniae-induced pneumonia; set-up: species or system C57BL/6 mice; details: 2 mg/kg intratracheal
[5] = test system: S. aureus (ATCC 25923); assay: in vivo efficacy, S. aureus-induced pneumonia; set-up: species or system C57BL/6 mice; details: 2 mg/kg intratracheal

| Compound | fold change in MBC in presence of LPS [1] | fold change in MBC in presence of E. coli 70S ribosome [2] | permeability of bacterial OM (NPN fluorescence) [3] | survival rate [4] [%] | efficacy in S. aureus-induced pneumonia [5] |
| --- | --- | --- | --- | --- | --- |
| NC[C@H]1O[C@H](O[C@H]2[C@H](O)[C@@H](O[C@H]3O[C@H](CO)[C@@H](O)[C@H](N)[C@H]3O)[C@H](N)C[C@@H]2N)[C@H](O)[C@@H](O)[C@@H]1O [kanamycin] | no effect | antagonized | – | – | – |
| polymyxin B [PMB] | fourfold | failed to affect activity | increased the permeability of bacterial OM in a dose-dependent manner | 100 | ineffective |
